Measured values: ChEMBL document CHEMBL1806378, “Osteogenic constituents from Pterospermum acerifolium Willd. flowers” (Bioorg Med Chem Lett, 2011)
The source made the active and inactive calls. The calls are words filed in the database; no cut-off is given here.

Experiments:
Osteoblast [1] = assay: Induction of osteogenesis in rat calvaria-derived primary osteoblasts assessed as increase in ALP activity after 48 hrs by bradford assay relative to control; type: functional, cell-based
Procedure, shortened: (§1)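 Primary rat calvarial osteoblasts (2 × 10^3 cells) seeded and exposed to graded compound concentrations for 48 h; BMP-2 as positive control, vehicle as control. ALP measured with p-nitrophenylphosphate substrate, read at 405 nm, normalized to total protein by Bradford assay. Three independent experiments, six replicates per point; mean ± SEM, one-way ANOVA versus control.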

Osteoblast [2] = assay: Induction of osteogenesis in rat calvaria-derived primary osteoblasts assessed as increase in Col1 mRNA level at 100 pM after 48 hrs by quantitative PCR analysis; type: functional, cell-based
Procedure, shortened: (§2)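 Primary rat calvarial osteoblasts treated 48 h at 100 pM; BMP-2, Col1 and runx2 transcript levels quantified by qPCR (optimized protocol). Four independent experiments in triplicate per treatment point; mean ± SEM compared with control.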

Osteoblast [3] = assay: Induction of osteogenesis in rat calvaria-derived primary osteoblasts assessed as increase in ALP activity at 1 nM to 1 uM after 48 hrs by bradford assay relative to control; type: functional, cell-based; procedure, shortened: as §1
Osteoblast [4] = assay: Induction of osteogenesis in rat calvaria-derived primary osteoblasts assessed as increase in BMP2 mRNA level at 100 pM after 48 hrs by quantitative PCR analysis; type: functional, cell-based; procedure, shortened: as §2
[5] = Cytotoxicity against rat calvaria-derived primary osteoblasts assessed as cell viability by MTT assay; type: cell-based; settings: osteoblast
Bone marrow cell = assay: Induction of mineralization in rat femur-derived bone marrow cells at 100 pM after 21 days by Alizarin Red S staining; type: functional, cell-based
Procedure, shortened: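 Rat bone marrow cells (2 × 10^5) seeded and incubated 21 days with 100 pM compound; cells fixed, stained with alizarin red-S, dye extracted and optical density measured colorimetrically. Four independent experiments in triplicate; mean ± SEM versus control.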

Osteoblast [6] = assay: Induction of osteogenesis in rat calvaria-derived primary osteoblasts assessed as increase in ALP activity at 10 pM after 48 hrs by bradford assay relative to control; type: functional, cell-based; procedure, shortened: as §1
Osteoblast [7] = assay: Induction of osteogenesis in rat calvaria-derived primary osteoblasts assessed as increase in runx2 mRNA level at 100 pM after 48 hrs by quantitative PCR analysis; type: functional, cell-based; procedure, shortened: as §2
Osteoblast [8] = assay: Induction of osteogenesis in rat calvaria-derived primary osteoblasts assessed as increase in ALP activity at 100 pM after 48 hrs by bradford assay relative to control; type: functional, cell-based; procedure, shortened: as §1

SMILES	Activity (Osteoblast [1])	Activity (Osteoblast [2])	Activity (Osteoblast [3])	Activity (Osteoblast [4])	Activity [5]	Activity (Bone marrow cell)	Activity (Osteoblast [6])	Activity (Osteoblast [7])	Activity (Osteoblast [8])
C=C[C@@](C)(CCC=C(C)C)O[C@@H]1O[C@H](CO[C@@H]2O[C@@H](C)[C@H](O)[C@@H](O)[C@H]2O)[C@@H](O)[C@H](O)[C@H]1O	inactive	–	–	–	–	–	–	–	–
CC1=CC(=O)CC(C)(C)[C@H]1/C=C/[C@H](C)O[C@@H]1O[C@H](CO)[C@@H](O)[C@H](O)[C@H]1O	inactive	–	–	–	–	–	–	–	–
C[C@@H]1O[C@@H](O[C@H]2[C@H](Oc3cc(O)c4c(=O)cc(-c5ccc(O)c(O)c5)oc4c3)O[C@H](CO)[C@@H](O)[C@@H]2O)[C@H](O)[C@H](O)[C@H]1O	inactive	–	–	–	–	–	–	–	–
O=c1cc(-c2ccc(O)c(O)c2)oc2cc(O[C@@H]3O[C@H](CO)[C@@H](O)[C@H](O)[C@H]3O)cc(O)c12	inactive	–	–	–	–	–	–	–	–
O=c1cc(-c2cccc(O)c2)oc2cc(O)c(O[C@@H]3O[C@H](CO)[C@@H](O)[C@H](O)[C@H]3O)c(O)c12	inactive	–	–	–	–	–	–	–	–
COc1cc(C(O)C(O)CO)ccc1Oc1ccc(-c2cc(=O)c3c(O)cc(O)cc3o2)cc1O (centres undefined) [PTEROSPERMIN A]	–	Active	inactive	Active	Non-toxic	Active	Active	Active	Active
O=C1OC(O)C=C1O (centres undefined) [PTEROSPERMIN C]	–	Active	inactive	Active	Non-toxic	Active	Active	Active	Active
O=C(/C=C/c1ccc(O)cc1)OC[C@H]1O[C@@H](Oc2c(-c3ccc(O)cc3)oc3cc(O)cc(O)c3c2=O)[C@H](O)[C@@H](O)[C@@H]1O [TILIROSIDE]	–	Active	inactive	Active	Non-toxic	Active	Active	Active	Active
